From ChEMBL document CHEMBL5705905, “Pharmacological targeting of kinases MST1 and MST2 augments tissue repair and regeneration” (Sci Transl Med, 2016) come the findings set out here.

pIC50, pKd: −log10 of the molar value. Calls of active or inactive are those of the source. No cut-off for these calls is given here.

In series [1] the target is Serine/threonine-protein kinase PknB (Mycobacterium tuberculosis) (UniProt P9WI81). Description: Inhibition of Mycobacterium tuberculosis PknB assessed as remaining activity at 1 uM by Kinome scan method relative to control. The essentials:
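KINOMEscan active-site competition binding assay at 1 μM against 468 kinases. Ctrl% = (test − positive control)/(negative control DMSO − positive control) × 100; lower values mean tighter binding.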

The target of series [2] is T1, Serine/threonine-protein kinase 3 (Homo sapiens, UniProt Q13188).
T1 sequence (Q13188 whole entry): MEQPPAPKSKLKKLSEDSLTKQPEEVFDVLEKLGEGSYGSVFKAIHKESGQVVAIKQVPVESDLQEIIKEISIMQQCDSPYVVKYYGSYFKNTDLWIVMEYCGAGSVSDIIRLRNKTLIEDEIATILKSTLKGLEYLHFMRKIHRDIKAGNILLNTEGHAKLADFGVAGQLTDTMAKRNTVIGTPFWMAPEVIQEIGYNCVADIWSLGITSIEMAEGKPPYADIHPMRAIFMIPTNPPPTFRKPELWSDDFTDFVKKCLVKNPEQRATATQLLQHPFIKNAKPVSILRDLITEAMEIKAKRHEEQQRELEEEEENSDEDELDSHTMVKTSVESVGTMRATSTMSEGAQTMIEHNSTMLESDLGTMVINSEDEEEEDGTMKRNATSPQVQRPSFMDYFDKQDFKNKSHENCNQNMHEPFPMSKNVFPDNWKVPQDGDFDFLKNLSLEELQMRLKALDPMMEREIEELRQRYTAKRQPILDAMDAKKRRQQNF
The series is described as follows: Inhibition of recombinant His-tagged full-length MST2 (unknown origin) expressing in Escherichia coli assessed as MOB1a phosphorylation level incubated for 30 min in the presence of 100 uM ATP by immunoblot analysis.

Series [3] concerns Hepatocyte growth factor receptor (Homo sapiens), P08581 [Y1235D]. The series is described as follows: Inhibition of MET Y1235D mutant (unknown origin) assessed as remaining activity at 1 uM by Kinome scan method relative to control.
Series [4] can be described thus: Half life in male Sprague-Dawley rat at 10 mg/kg, po measured for 24 hrs by LC-MS/MS analysis. Format: ADME, organism-based. Particulars: in vivo. The essentials: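 Sprague-Dawley rats, single intravenous or oral dose. Parameters (half-life, AUC, bioavailability) reported in a supplementary table.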
In series [5] the target is Platelet-derived growth factor receptor beta (Homo sapiens) (UniProt P09619). The series is described as follows: Inhibition of PDGFRbeta (unknown origin) assessed as remaining activity at 1 uM by Kinome scan method relative to control.
Series [6] addresses Cyclin-dependent kinase 11A (Homo sapiens) (UniProt Q9UQ88). The series is described as follows: Inhibition of CDC2L2 (unknown origin) assessed as remaining activity at 1 uM by Kinome scan method relative to control. The essentials:
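Active-site-dependent competition-binding profiling (KINOMEscan) at 1 μM against a 468-kinase panel; compound supplied from a 10 mM DMSO stock. Read-out is ctrl% = (test signal − positive control signal)/(negative control signal − positive control signal) × 100. DMSO is the negative control (100%) and a control compound the positive control (0%). Lower ctrl% means tighter binding.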

Series [7] concerns the target SRSF protein kinase 2 (Homo sapiens) (UniProt P78362). Description: Inhibition of SRPK2 (unknown origin) assessed as remaining activity at 1 uM by Kinome scan method relative to control.
The subject of series [8] is Mus musculus. Description: In vivo inhibition of MST1/2 in wild-type Mst1fl/fl Mst2fl/fl mouse assessed as high in CTGF mRNA level at 1 mg/kg, ip administrated daily for 7 days by RT-PCR analysis. The series is classed as functional, organism-based. To be noted: Liver, time 7.0 day.
Series [9] concerns the target Membrane-associated tyrosine- and threonine-specific cdc2-inhibitory kinase (Homo sapiens) (UniProt Q99640). Description: Inhibition of PKMYT1 (unknown origin) assessed as remaining activity at 1 uM by Kinome scan method relative to control.
In series [10] the target is Phosphatidylinositol 4,5-bisphosphate 3-kinase catalytic subunit gamma isoform (Homo sapiens, UniProt P48736). The series is described as follows: Binding affinity to PIK3CG (unknown origin) assessed as dissociation constant.
Series [11] concerns the target Serine/threonine-protein kinase TAO2 (Homo sapiens) (UniProt Q9UL54). The series is described as follows: Inhibition of TAOK2 (unknown origin) assessed as remaining activity at 1 uM by Kinome scan method relative to control.
Series [12] concerns the target Serine/threonine-protein kinase MAK (Homo sapiens) (UniProt P20794). Description: Inhibition of MAK (unknown origin) assessed as remaining activity at 1 uM by Kinome scan method relative to control.
Series [13] addresses Tyrosine-protein kinase Yes (Homo sapiens) (UniProt P07947). The series is described as follows: Inhibition of YES (unknown origin) assessed as remaining activity at 1 uM by Kinome scan method relative to control.
The target of series [14] is Serine/threonine-protein kinase ULK2 (Homo sapiens, UniProt Q8IYT8). Description: Inhibition of ULK2 (unknown origin) in presence of ATP by enzymatic assay.
Series [15] has as its target Epidermal growth factor receptor (Homo sapiens) (UniProt P00533). Description: Inhibition of EGFR (unknown origin) assessed as remaining activity at 1 uM by Kinome scan method relative to control.
In series [16] the target is Protein kinase C delta type (Homo sapiens) (UniProt Q05655). Description: Inhibition of PRKCD (unknown origin) assessed as remaining activity at 1 uM by Kinome scan method relative to control.
The target of series [17] is Tyrosine-protein kinase JAK3 (Homo sapiens) (UniProt P52333). Description: Inhibition of JAK3 JH1 domain (unknown origin) assessed as remaining activity at 1 uM by Kinome scan method relative to control.
The target of series [18] is Vascular endothelial growth factor receptor 2 (Homo sapiens) (UniProt P35968). The series is described as follows: Inhibition of VEGFR2 (unknown origin) assessed as remaining activity at 1 uM by Kinome scan method relative to control.
The target of series [19] is Ribosomal protein S6 kinase beta-1 (Homo sapiens) (UniProt P23443). The series is described as follows: Inhibition of S6K1 (unknown origin) assessed as remaining activity at 1 uM by Kinome scan method relative to control.
Series [20] deals with SRSF protein kinase 3 (Homo sapiens) (UniProt Q9UPE1). Description: Inhibition of SRPK3 (unknown origin) assessed as remaining activity at 1 uM by Kinome scan method relative to control.
Series [21] deals with Tyrosine-protein kinase ABL1 (Homo sapiens) (UniProt P00519). The series is described as follows: Inhibition of phosphorylated ABL1 (unknown origin) assessed as remaining activity at 1 uM by Kinome scan method relative to control.
The nature of series [22]: Acute toxicity in wild-type mouse assessed as low level in oval cell expansion by at 1 mg/kg,ip administrated daily for 2 months by immunohistochemical staining. Particulars: in vivo, 1460 h. The series is classed as organism-based.
Series [23] has as its system Mus musculus. The series is described as follows: Protection against APAP induced liver injury in mouse assessed as increase in survival rate at 1 mg/kg, ip administered at 2.5 hrs […]. The series is classed as functional. The essentials: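 Wild-type mice given oral APAP 400 mg/kg, then i.p. vehicle, NAC 250 mg/kg, 1 mg/kg test agent, or NAC plus test agent at 1.5 or 2.5 h. Mortality was tracked with n = 10–11 per group, Mantel-Cox test. Separately, TUNEL was done on liver after 200 mg/kg APAP with treatment at 2.5 h.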

As a reminder, the pIC50 is −log10 of the IC50, conventionally taken in molar units. The term half-life denotes how long it takes for the measured level to halve. A higher half-life goes with slow decline. Broadly, the pKd is the Kd on a negative log10 scale, so that one unit is a factor of ten.

Sequence of Serine/threonine-protein kinase MAK (Homo sapiens) (P20794 whole entry): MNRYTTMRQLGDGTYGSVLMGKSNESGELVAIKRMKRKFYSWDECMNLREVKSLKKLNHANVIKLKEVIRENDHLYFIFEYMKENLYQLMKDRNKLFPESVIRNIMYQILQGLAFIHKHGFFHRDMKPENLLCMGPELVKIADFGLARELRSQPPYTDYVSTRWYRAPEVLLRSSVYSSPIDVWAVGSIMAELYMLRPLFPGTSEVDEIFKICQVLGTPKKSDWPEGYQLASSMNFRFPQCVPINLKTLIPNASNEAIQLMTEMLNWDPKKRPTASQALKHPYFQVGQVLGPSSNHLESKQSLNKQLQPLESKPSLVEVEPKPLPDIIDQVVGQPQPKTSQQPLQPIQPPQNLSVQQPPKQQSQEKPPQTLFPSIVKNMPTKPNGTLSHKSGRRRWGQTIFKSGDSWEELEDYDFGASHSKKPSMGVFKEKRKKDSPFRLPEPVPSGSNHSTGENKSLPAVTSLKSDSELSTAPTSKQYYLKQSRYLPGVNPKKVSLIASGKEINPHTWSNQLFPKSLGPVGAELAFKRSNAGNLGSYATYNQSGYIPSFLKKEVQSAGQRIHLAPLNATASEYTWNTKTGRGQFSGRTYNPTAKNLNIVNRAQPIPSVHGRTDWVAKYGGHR
Sequence of Serine/threonine-protein kinase TAO2 (Homo sapiens) (Q9UL54 whole entry): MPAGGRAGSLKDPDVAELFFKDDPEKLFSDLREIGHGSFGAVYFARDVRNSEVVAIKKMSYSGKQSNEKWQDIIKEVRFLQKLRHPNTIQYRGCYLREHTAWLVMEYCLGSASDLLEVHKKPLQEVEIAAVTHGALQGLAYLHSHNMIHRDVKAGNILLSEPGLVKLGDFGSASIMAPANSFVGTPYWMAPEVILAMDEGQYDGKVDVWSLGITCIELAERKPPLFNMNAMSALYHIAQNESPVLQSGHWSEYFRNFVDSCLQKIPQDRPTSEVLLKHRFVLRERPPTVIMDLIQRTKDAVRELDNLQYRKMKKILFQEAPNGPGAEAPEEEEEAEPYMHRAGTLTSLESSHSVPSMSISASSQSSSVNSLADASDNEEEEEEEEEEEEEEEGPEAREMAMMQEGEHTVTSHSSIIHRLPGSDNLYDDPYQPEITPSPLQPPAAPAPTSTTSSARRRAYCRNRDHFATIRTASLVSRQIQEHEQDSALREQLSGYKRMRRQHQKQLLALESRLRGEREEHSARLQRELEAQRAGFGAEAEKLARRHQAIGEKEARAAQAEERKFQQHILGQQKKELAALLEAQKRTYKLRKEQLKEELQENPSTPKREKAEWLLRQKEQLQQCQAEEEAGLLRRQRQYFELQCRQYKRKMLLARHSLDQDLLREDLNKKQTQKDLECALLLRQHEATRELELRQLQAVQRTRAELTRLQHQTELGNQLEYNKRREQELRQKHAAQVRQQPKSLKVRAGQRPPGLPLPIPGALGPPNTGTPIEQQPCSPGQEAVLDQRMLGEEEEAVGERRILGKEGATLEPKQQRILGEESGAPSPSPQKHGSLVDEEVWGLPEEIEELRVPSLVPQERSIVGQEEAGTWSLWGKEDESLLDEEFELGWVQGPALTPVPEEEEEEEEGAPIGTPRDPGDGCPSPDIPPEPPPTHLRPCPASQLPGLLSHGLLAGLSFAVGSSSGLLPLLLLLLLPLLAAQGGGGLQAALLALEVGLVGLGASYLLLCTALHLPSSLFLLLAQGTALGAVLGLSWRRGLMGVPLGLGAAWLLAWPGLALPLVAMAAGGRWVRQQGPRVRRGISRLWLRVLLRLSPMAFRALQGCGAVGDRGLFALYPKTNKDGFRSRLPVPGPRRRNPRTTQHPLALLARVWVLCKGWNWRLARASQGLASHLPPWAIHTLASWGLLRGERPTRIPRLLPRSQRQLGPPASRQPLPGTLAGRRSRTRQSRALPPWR
Sequence of Membrane-associated tyrosine- and threonine-specific cdc2-inhibitory kinase (Homo sapiens) (Q99640 whole entry, canonical isoform): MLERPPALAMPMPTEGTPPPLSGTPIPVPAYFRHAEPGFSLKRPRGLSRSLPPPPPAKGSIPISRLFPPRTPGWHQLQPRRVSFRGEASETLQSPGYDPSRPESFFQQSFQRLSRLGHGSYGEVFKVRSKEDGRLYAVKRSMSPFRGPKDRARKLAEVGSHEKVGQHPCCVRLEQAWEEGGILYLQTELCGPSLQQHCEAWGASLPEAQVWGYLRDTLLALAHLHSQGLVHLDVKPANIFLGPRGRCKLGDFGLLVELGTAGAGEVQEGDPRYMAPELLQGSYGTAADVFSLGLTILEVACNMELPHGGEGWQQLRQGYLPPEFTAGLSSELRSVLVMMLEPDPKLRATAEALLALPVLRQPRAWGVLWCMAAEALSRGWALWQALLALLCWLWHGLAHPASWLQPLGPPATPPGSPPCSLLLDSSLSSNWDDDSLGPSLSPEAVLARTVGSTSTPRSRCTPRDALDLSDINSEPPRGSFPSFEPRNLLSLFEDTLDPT
Sequence of SRSF protein kinase 3 (Homo sapiens) (Q9UPE1 whole entry): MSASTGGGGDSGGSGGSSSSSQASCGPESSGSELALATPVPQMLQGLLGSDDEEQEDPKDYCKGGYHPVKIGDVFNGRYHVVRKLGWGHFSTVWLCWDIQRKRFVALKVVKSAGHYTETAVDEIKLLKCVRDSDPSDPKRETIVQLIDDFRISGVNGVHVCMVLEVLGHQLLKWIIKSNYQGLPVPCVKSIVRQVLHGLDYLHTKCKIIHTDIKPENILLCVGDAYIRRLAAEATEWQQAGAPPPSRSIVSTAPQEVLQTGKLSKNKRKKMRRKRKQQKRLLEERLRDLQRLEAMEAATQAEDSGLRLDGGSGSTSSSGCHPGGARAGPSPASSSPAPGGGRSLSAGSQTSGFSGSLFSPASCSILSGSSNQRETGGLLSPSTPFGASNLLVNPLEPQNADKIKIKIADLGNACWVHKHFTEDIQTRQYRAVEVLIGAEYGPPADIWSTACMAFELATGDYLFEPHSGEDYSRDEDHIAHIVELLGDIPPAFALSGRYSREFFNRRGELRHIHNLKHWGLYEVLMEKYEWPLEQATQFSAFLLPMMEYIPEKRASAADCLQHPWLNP
Sequence of Protein kinase C delta type (Homo sapiens) (Q05655 whole entry, looked up, the tested form may be a part): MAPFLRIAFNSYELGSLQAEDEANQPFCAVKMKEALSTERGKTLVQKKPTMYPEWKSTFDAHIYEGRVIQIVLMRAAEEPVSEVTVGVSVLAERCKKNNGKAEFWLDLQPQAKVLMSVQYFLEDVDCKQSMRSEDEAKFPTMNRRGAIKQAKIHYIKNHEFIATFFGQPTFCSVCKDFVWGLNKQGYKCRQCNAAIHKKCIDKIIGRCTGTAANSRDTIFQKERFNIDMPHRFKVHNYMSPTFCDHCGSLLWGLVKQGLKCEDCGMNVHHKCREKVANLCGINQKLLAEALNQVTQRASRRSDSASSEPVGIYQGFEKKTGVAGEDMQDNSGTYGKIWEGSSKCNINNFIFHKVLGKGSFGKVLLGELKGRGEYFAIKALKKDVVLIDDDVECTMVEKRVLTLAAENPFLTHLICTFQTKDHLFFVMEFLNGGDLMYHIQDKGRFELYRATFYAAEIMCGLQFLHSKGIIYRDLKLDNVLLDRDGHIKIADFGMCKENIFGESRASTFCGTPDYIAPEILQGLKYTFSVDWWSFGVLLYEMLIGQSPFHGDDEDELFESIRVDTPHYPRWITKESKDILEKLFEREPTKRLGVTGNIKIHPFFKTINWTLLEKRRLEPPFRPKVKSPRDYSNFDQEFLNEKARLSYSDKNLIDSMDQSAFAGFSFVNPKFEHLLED
Sequence of SRSF protein kinase 2 (Homo sapiens) (P78362 whole entry, looked up): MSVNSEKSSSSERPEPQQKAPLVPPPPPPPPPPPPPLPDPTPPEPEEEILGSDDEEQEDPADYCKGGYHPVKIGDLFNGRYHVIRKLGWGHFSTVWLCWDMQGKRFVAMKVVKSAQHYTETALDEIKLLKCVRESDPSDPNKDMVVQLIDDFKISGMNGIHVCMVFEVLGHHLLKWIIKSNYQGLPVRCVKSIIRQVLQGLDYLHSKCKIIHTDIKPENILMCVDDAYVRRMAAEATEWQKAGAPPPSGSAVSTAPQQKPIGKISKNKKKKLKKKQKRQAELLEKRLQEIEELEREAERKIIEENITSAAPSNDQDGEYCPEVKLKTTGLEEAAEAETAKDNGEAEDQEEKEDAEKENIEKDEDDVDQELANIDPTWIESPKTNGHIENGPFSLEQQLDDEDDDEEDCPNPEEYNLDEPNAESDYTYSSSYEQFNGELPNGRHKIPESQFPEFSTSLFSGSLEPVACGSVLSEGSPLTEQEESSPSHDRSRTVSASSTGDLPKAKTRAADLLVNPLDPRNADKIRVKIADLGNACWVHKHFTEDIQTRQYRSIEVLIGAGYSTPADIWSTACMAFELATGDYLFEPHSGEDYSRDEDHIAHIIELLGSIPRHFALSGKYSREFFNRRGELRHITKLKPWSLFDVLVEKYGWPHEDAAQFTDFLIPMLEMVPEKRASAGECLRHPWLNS
Sequence of Ribosomal protein S6 kinase beta-1 (Homo sapiens) (P23443 whole entry, looked up): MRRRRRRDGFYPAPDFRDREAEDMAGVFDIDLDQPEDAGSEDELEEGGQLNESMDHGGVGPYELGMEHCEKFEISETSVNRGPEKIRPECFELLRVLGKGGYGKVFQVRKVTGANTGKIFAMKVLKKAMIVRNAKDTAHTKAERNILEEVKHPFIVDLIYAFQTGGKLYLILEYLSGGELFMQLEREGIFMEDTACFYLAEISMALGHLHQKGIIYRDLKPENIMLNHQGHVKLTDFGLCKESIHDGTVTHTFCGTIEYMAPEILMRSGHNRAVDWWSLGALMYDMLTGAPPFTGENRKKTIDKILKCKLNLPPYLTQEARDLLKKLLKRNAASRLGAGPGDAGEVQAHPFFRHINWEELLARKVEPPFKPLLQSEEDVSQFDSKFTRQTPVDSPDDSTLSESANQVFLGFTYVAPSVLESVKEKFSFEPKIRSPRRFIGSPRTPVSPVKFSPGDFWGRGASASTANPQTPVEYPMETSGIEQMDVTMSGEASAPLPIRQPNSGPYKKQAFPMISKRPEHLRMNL

On to `CN1C(=O)c2sccc2N(C)c2nc(Nc3ccc(S(N)(=O)=O)cc3)ncc21`, for which the Activity was 89% in series [1]; 83% in series [3]; 90% in [5]; 97% in [6]; 93% in series [7]; 100% in series [9]. Besides, the Activity was determined as 3.4% in [11]; 100% in series [12]; 100% in [13]; 100% in series [15]; 94% in series [16]; 73% in series [17]. Also, the Activity in [18] was 100%; in series [19], 100%; in series [20] it was 100%; in series [21], 13%; in series [22], “Toxic”; in the series on Mus musculus [23], around 40%. In addition, the pIC50 in series [2] was 6.55; in series [14] it was 7.38. The half-life in series [4] was 5.18 h. Also, the inhibition entry with Mus musculus [8] is “Active”. In [10], the negative logarithm of the Kd (pKd) is 8.32.
